Data reported in ChEMBL document CHEMBL2331506, “Design, synthesis, antiviral and cytostatic evaluation of novel isoxazolidine nucleotide analogues with a carbamoyl linker” (Bioorg Med Chem, 2013).
Calls of active or inactive are those of the source.

Legend:
[1] = system: Human immunodeficiency virus 1; experiment: Antiviral activity against Human immunodeficiency virus 1 3B infected in human CEM cells assessed as reduction of virus-induced giant cell formation at 250 uM after 4 to 5 days; format: functional, organism-based; details: CCRF-CEM
How it was run: (§1)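 CEM cells at 3 × 10^5 cells/mL were infected with HIV at 100 CCID50 per mL in the presence of compound dilutions. They were held 4–5 days at 37 °C in humidified CO2. Syncytium (giant cell) formation was scored microscopically, and EC50 was taken as the concentration inhibiting giant cell formation by 50%.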

[2] = system: Vero; experiment: Cytotoxicity against african green monkey Vero cells assessed as alteration of cell morphology up to 100 uM by microscopic analysis; format: cell-based; details: chlorocebus sabaeus
How it was run: (§2)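 Uninfected host-cell cultures were exposed to compound and examined by microscopy. Cytotoxicity was expressed as the minimum cytotoxic concentration (MCC) causing a microscopically detectable alteration of normal cell morphology.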

[3] = system: Punta Toro virus; experiment: Antiviral activity against Punta Toro virus infected in african green monkey Vero cells assessed as reduction of virus-induced cytopathogenicity at 250 uM; format: functional, organism-based
How it was run: (§3)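 Confluent monolayers (HEL fibroblasts, Vero, or HeLa cells as listed) were infected with 100 CCID50 of virus in the presence of varying compound concentrations. Virus-induced cytopathicity or plaque formation was scored once cytopathicity was complete in untreated infected controls. EC50 was taken as the concentration reducing cytopathogenicity or plaque formation by 50%.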

[4] = system: Mammalian orthoreovirus 1; experiment: Antiviral activity against Reovirus 1 infected in african green monkey Vero cells assessed as reduction of virus-induced cytopathogenicity at 250 uM; format: functional, organism-based; how it was run: as §3
[5] = system: Human respirovirus 3; experiment: Antiviral activity against Parainfluenza virus 3 infected in african green monkey Vero cells assessed as reduction of virus-induced cytopathogenicity at 250 uM; format: functional, organism-based; how it was run: as §3
[6] = system: Vesicular stomatitis virus; experiment: Antiviral activity against Vesicular stomatitis virus infected in human HeLa cells assessed as reduction of virus-induced cytopathogenicity at 250 uM; format: functional, organism-based
How it was run: (§4)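 Confluent cell monolayers were infected with 100 CCID50 of virus while exposed to varying compound concentrations. Cytopathicity was scored once it was complete in untreated infected controls. EC50 was taken as the concentration that reduced virus-induced cytopathogenicity by 50%.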

[7] = system: Respiratory syncytial virus; experiment: Antiviral activity against Respiratory syncytial virus long infected in human HeLa cells assessed as reduction of virus-induced cytopathogenicity at 250 uM; format: functional, organism-based; how it was run: as §3
[8] = system: Felid alphaherpesvirus 1; experiment: Antiviral activity against Feline herpes virus infected in cat CRFK cells assessed as reduction of virus-induced cytopathogenicity at 250 uM; format: functional, organism-based
[9] = system: Coxsackievirus B4; experiment: Antiviral activity against Coxsackievirus B4 infected in african green monkey Vero cells assessed as reduction of virus-induced cytopathogenicity at 250 uM; format: functional, organism-based; how it was run: as §3
[10] = system: Human alphaherpesvirus 1; experiment: Antiviral activity against thymidine kinase-deficient, ACV-resistant Herpes simplex virus 1 KOS infected in human HEL cells assessed as reduction of virus-induced cytopathogenicity at 250 uM; format: functional, organism-based; how it was run: as §4
[11] = system: Vesicular stomatitis virus; experiment: Antiviral activity against Vesicular stomatitis virus infected in human HEL cells assessed as reduction of virus-induced cytopathogenicity at 250 uM; format: functional, organism-based; how it was run: as §4
[12] = system: Feline coronavirus; experiment: Antiviral activity against Feline coronavirus infected in cat CRFK cells assessed as reduction of virus-induced cytopathogenicity at 250 uM; format: functional, organism-based
[13] = system: HeLa; experiment: Cytotoxicity against human HeLa cells assessed as alteration of cell morphology up to 100 uM by microscopic analysis; format: cell-based; how it was run: as §2
[14] = system: Human alphaherpesvirus 2; experiment: Antiviral activity against Herpes simplex virus 2 G infected in human HEL cells assessed as reduction of virus-induced cytopathogenicity at 250 uM; format: functional, organism-based; details: strain G; how it was run: as §3
[15] = system: Influenza A virus; experiment: Antiviral activity against Influenza A virus H1N1 infected in dog MDCK cells assessed as reduction of virus-induced cytopathogenicity at 250 uM; format: functional, organism-based; how it was run: as §4
[16] = system: Influenza A virus; experiment: Antiviral activity against Influenza A virus H3N2 infected in dog MDCK cells assessed as reduction of virus-induced cytopathogenicity at 250 uM; format: functional, organism-based; how it was run: as §4
[17] = system: Sindbis virus; experiment: Antiviral activity against Sindbis virus infected in african green monkey Vero cells assessed as reduction of virus-induced cytopathogenicity at 250 uM; format: functional, organism-based; how it was run: as §3
[18] = Cytotoxicity against cat CRFK cells assessed as alteration of cell morphology up to 100 uM by microscopic analysis; format: cell-based, Felis catus; how it was run: as §2
[19] = system: Human immunodeficiency virus 2; experiment: Antiviral activity against Human immunodeficiency virus 2 ROD infected in human CEM cells assessed as reduction of virus-induced giant cell formation at 250 uM after 4 to 5 days; format: functional, organism-based; details: CCRF-CEM; how it was run: as §1
[20] = system: MDCK; experiment: Cytotoxicity against dog MDCK cells assessed as alteration of cell morphology up to 100 uM by microscopic analysis; format: cell-based, Canis lupus familiaris; how it was run: as §2
[21] = system: HEL; experiment: Cytotoxicity against human HEL cells assessed as alteration of cell morphology up to 100 uM by microscopic analysis; format: cell-based; how it was run: as §2
[22] = system: Human alphaherpesvirus 1; experiment: Antiviral activity against Herpes simplex virus 1 KOS infected in human HEL cells assessed as reduction of virus-induced cytopathogenicity at 250 uM; format: functional, organism-based; how it was run: as §3
[23] = system: Influenza B virus; experiment: Antiviral activity against Influenza B virus infected in dog MDCK cells assessed as reduction of virus-induced cytopathogenicity at 250 uM; format: functional, organism-based; how it was run: as §4

CCOP(=O)(OCC)[C@@H]1C[C@H](C(=O)Nc2cccc(C#N)c2)ON1C (racemic)
Non-toxic: Activity [2] | Activity [13] | Activity [18] | Activity [20] | Activity [21]
inactive: inhibition [1] | inhibition [3] | inhibition [4] | inhibition [5] | inhibition [6] | inhibition [7] | inhibition [8] | inhibition [9] | inhibition [10] | inhibition [11] | inhibition [12] | inhibition [14] | inhibition [15] | inhibition [16] | inhibition [17] | inhibition [19] | inhibition [22] | inhibition [23]

CCOP(=O)(OCC)[C@H]1C[C@H](C(=O)Nc2cccc(C)c2)ON1C (racemic)
inactive: inhibition [1] | inhibition [3] | inhibition [4] | inhibition [5] | inhibition [6] | inhibition [7] | inhibition [8] | inhibition [9] | inhibition [10] | inhibition [11] | inhibition [12] | inhibition [14] | inhibition [15] | inhibition [16] | inhibition [17] | inhibition [19] | inhibition [22] | inhibition [23]
Non-toxic: Activity [2] | Activity [13] | Activity [18] | Activity [20] | Activity [21]

CCOP(=O)(OCC)[C@@H]1C[C@H](C(=O)Nc2ccc(F)cc2F)ON1C (mixture of isomers)
inactive: inhibition [1] | inhibition [3] | inhibition [4] | inhibition [5] | inhibition [6] | inhibition [7] | inhibition [8] | inhibition [9] | inhibition [10] | inhibition [11] | inhibition [12] | inhibition [14] | inhibition [15] | inhibition [16] | inhibition [17] | inhibition [19] | inhibition [22] | inhibition [23]
Non-toxic: Activity [2] | Activity [13] | Activity [18] | Activity [20] | Activity [21]

CCOP(=O)(OCC)[C@@H]1C[C@H](C(=O)Nc2cccc(C(C)=O)c2)ON1C (racemic)
Non-toxic: Activity [2] | Activity [13] | Activity [18] | Activity [20] | Activity [21]
inactive: inhibition [1] | inhibition [3] | inhibition [4] | inhibition [5] | inhibition [6] | inhibition [7] | inhibition [8] | inhibition [9] | inhibition [10] | inhibition [11] | inhibition [12] | inhibition [14] | inhibition [15] | inhibition [16] | inhibition [17] | inhibition [19] | inhibition [22] | inhibition [23]

CCOP(=O)(OCC)[C@@H]1C[C@H](C(=O)Nc2cc(OC)c(OC)c(OC)c2)ON1C (racemic)
inactive: inhibition [1] | inhibition [3] | inhibition [4] | inhibition [5] | inhibition [6] | inhibition [7] | inhibition [8] | inhibition [9] | inhibition [10] | inhibition [11] | inhibition [12] | inhibition [14] | inhibition [15] | inhibition [16] | inhibition [17] | inhibition [19] | inhibition [22] | inhibition [23]
Non-toxic: Activity [2] | Activity [13] | Activity [18] | Activity [20] | Activity [21]

CCOP(=O)(OCC)[C@H]1C[C@H](C(=O)Nc2cccc(Cl)c2)ON1C (mixture of isomers)
Non-toxic: Activity [2] | Activity [13] | Activity [18] | Activity [20] | Activity [21]
inactive: inhibition [1] | inhibition [3] | inhibition [4] | inhibition [5] | inhibition [6] | inhibition [7] | inhibition [8] | inhibition [9] | inhibition [10] | inhibition [11] | inhibition [12] | inhibition [14] | inhibition [15] | inhibition [16] | inhibition [17] | inhibition [19] | inhibition [22] | inhibition [23]

CCOP(=O)(OCC)[C@H]1C[C@H](C(=O)Nc2cccc([N+](=O)[O-])c2)ON1C (mixture of isomers)
Non-toxic: Activity [2] | Activity [13] | Activity [18] | Activity [20] | Activity [21]
inactive: inhibition [1] | inhibition [3] | inhibition [4] | inhibition [5] | inhibition [6] | inhibition [7] | inhibition [8] | inhibition [9] | inhibition [10] | inhibition [11] | inhibition [12] | inhibition [14] | inhibition [15] | inhibition [16] | inhibition [17] | inhibition [19] | inhibition [22] | inhibition [23]

CCOP(=O)(OCC)[C@@H]1C[C@H](C(=O)Nc2ccc([N+](=O)[O-])cc2)ON1C (racemic)
inactive: inhibition [1] | inhibition [3] | inhibition [4] | inhibition [5] | inhibition [6] | inhibition [7] | inhibition [8] | inhibition [9] | inhibition [10] | inhibition [11] | inhibition [12] | inhibition [14] | inhibition [15] | inhibition [16] | inhibition [17] | inhibition [19] | inhibition [22] | inhibition [23]
Non-toxic: Activity [2] | Activity [13] | Activity [18] | Activity [20] | Activity [21]
